Reference: ChEMBL document CHEMBL1921722, “In vitro and in vivo evaluation of select kahalalide F analogs with antitumor and antifungal activities” (Bioorg Med Chem, 2011)
Converted amounts (≈) assume the structure as drawn. The source made the active and inactive calls.

Assays:
COLO 205 = test: Cytotoxicity against human COLO205 cells assessed as cell growth at 80 uM by sulforhodamine B assay relative to control; assay type: functional; conditions: read-out: Activity
Summary of the method: (§1)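 Run at NCI in the DTP 60-cell-line human tumor panel by standard procedure. Compounds were first screened at a single concentration, then tested at five tenfold-spaced concentrations. GI50 is the concentration reducing treated-cell growth to half that of untreated controls; TGI is the concentration completely halting growth.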

PC-3 [1] = test: Cytotoxicity against human PC3 cells assessed as cell growth at 8 nM by sulforhodamine B assay relative to control; assay type: functional; conditions: read-out: Activity
HOP-62 = test: Cytotoxicity against human HOP62 cells assessed as cell growth at 80 nM by sulforhodamine B assay relative to control; assay type: functional; conditions: read-out: Activity
LOX IMVI [2] = test: Cytotoxicity against human LOXIMVI cells assessed as cell growth at 800 nM by sulforhodamine B assay relative to control; assay type: functional; conditions: read-out: Activity
HCT-116 [3] = test: Cytotoxicity against human HCT116 cells assessed as cell growth at 8 uM by sulforhodamine B assay relative to control; assay type: functional; conditions: read-out: Activity
UACC-257 = test: Cytotoxicity against human UACC257 cells assessed as cell growth at 8 uM by sulforhodamine B assay relative to control; assay type: functional; conditions: read-out: Activity
NCI/ADR-RES [4] = test: Cytotoxicity against human NCI/ADR-RES cells assessed as cell growth at 80 uM by sulforhodamine B assay relative to control; assay type: functional; conditions: read-out: Activity
Pseudomonas aeruginosa = test: Antimicrobial activity against Pseudomonas aeruginosa ATCC 27853 by CLSI method; assay type: functional, organism-based
SNB-75 [5] = test: Cytotoxicity against human SNB75 cells assessed as cell growth at 8 uM by sulforhodamine B assay relative to control; assay type: functional; conditions: read-out: Activity
NCI-H226 = test: Cytotoxicity against human NCI-H226 cells assessed as cell growth at 80 nM by sulforhodamine B assay relative to control; assay type: functional; conditions: read-out: Activity
MDA-MB-231 = test: Cytotoxicity against human MDA-MB-231 cells assessed as cell growth at 800 nM by sulforhodamine B assay relative to control; assay type: functional; conditions: read-out: Activity
LOX IMVI [6] = test: Cytotoxicity against human LOXIMVI cells assessed as cell growth at 80 nM by sulforhodamine B assay relative to control; assay type: functional; conditions: read-out: Activity
OVCAR-8 = test: Cytotoxicity against human OVCAR8 cells assessed as cell growth at 80 nM by sulforhodamine B assay relative to control; assay type: functional; conditions: read-out: Activity
ACHN [7] = test: Cytotoxicity against human ACHN cells assessed as cell growth at 8 nM by sulforhodamine B assay relative to control; assay type: functional; conditions: read-out: Activity; summary of the method: as §1
SF-295 [8] = test: Cytotoxicity against human SF295 cells by sulforhodamine B assay; assay type: functional
Summary of the method: (§2)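 NCI Developmental Therapeutics Program 60-cell-line human tumor panel screen, run at NCI. A single-concentration pre-screen was followed by a five-concentration dose-response in 10-fold steps. GI50 is the concentration that reduces growth of treated cells to half that of untreated control cells. TGI is the concentration that completely halts growth.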

M14 [9] = test: Cytotoxicity against human M14 cells assessed as cell growth at 8 uM by sulforhodamine B assay relative to control; assay type: functional; conditions: read-out: Activity
SF-295 [10] = test: Cytotoxicity against human SF295 cells assessed as cell growth at 800 nM by sulforhodamine B assay relative to control; assay type: functional; conditions: read-out: Activity
RPMI-8226 = test: Cytotoxicity against human RPMI8226 cells assessed as cell growth at 80 uM by sulforhodamine B assay relative to control; assay type: functional; conditions: read-out: Activity
MOLT-4 [11] = test: Cytotoxicity against human MOLT4 cells assessed as cell growth at 800 nM by sulforhodamine B assay relative to control; assay type: functional; conditions: read-out: Activity
NCI-H23 = test: Cytotoxicity against human NCI-H23 cells assessed as cell growth at 800 nM by sulforhodamine B assay relative to control; assay type: functional; conditions: read-out: Activity
MOLT-4 [12] = test: Cytotoxicity against human MOLT4 cells assessed as cell growth at 80 nM by sulforhodamine B assay relative to control; assay type: functional; conditions: read-out: Activity
M14 [13] = test: Cytotoxicity against human M14 cells assessed as cell growth at 800 nM by sulforhodamine B assay relative to control; assay type: functional; conditions: read-out: Activity
PC-3 [14] = test: Cytotoxicity against human PC3 cells assessed as cell growth at 800 nM by sulforhodamine B assay relative to control; assay type: functional; conditions: read-out: Activity
NCI/ADR-RES [15] = test: Cytotoxicity against human NCI/ADR-RES cells assessed as cell growth at 800 nM by sulforhodamine B assay relative to control; assay type: functional; conditions: read-out: Activity
SW-620 = test: Cytotoxicity against human SW620 cells assessed as cell growth at 800 nM by sulforhodamine B assay relative to control; assay type: functional; conditions: read-out: Activity
Cryptococcus neoformans = test: Antimicrobial activity against Cryptococcus neoformans ATCC 90113 by CLSI method; assay type: functional, organism-based
SNB-75 [16] = test: Cytotoxicity against human SNB75 cells assessed as cell growth at 80 nM by sulforhodamine B assay relative to control; assay type: functional; conditions: read-out: Activity
ACHN [17] = test: Cytotoxicity against human ACHN cells assessed as cell growth at 80 uM by sulforhodamine B assay relative to control; assay type: functional; conditions: read-out: Activity; summary of the method: as §1
HCT-116 [18] = test: Cytotoxicity against human HCT116 cells by sulforhodamine B assay; assay type: functional
Summary of the method: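 Run by the NCI Developmental Therapeutics Program on its 60-line human tumour cell panel using the standard procedure. Compounds went through a single-concentration prescreen first, and those active by NCI criteria went on to a five-concentration growth-inhibition test. GI50 is the concentration that cuts growth of treated cells to half that of untreated control cells.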

LOX IMVI [19] = test: Cytotoxicity against human LOXIMVI cells assessed as cell growth at 80 uM by sulforhodamine B assay relative to control; assay type: functional; conditions: read-out: Activity
SF-268 = test: Cytotoxicity against human SF268 cells assessed as cell growth at 80 nM by sulforhodamine B assay relative to control; assay type: functional; conditions: read-out: Activity
A498 = test: Cytotoxicity against human A498 cells assessed as cell growth at 8 nM by sulforhodamine B assay relative to control; assay type: functional; conditions: read-out: Activity; summary of the method: as §1
A549 [20] = test: Cytotoxicity against human A549 cells assessed as cell growth at 800 nM by sulforhodamine B assay relative to control; assay type: functional; conditions: read-out: Activity; summary of the method: as §1
SN12C = test: Cytotoxicity against human SN12C cells by sulforhodamine B assay; assay type: functional; summary of the method: as §2
MOLT-4 [21] = test: Cytotoxicity against human MOLT4 cells by sulforhodamine B assay; assay type: functional; summary of the method: as §2
SF-295 [22] = test: Cytotoxicity against human SF295 cells assessed as cell growth at 8 nM by sulforhodamine B assay relative to control; assay type: functional; conditions: read-out: Activity
SK-MEL-5 [23] = test: Cytotoxicity against human SK-MEL-5 cells assessed as cell growth at 800 nM by sulforhodamine B assay relative to control; assay type: functional; conditions: read-out: Activity
SK-MEL-5 [24] = test: Cytotoxicity against human SK-MEL-5 cells assessed as cell growth at 80 nM by sulforhodamine B assay relative to control; assay type: functional; conditions: read-out: Activity
A549 [25] = test: Cytotoxicity against human A549 cells assessed as cell growth at 8 nM by sulforhodamine B assay relative to control; assay type: functional; conditions: read-out: Activity; summary of the method: as §1

C/C=C1\NC(=O)[C@H](Cc2ccccc2)NC(=O)[C@@H](C(C)C)NC(=O)[C@@H]([C@@H](C)CC)NC(=O)[C@H](NC(=O)[C@H](NC(=O)[C@H](CCCNCc2ccc(F)c(C)c2)NC(=O)[C@H]2CCCN2C(=O)[C@H](NC(=O)[C@@H](NC(=O)[C@@H](NC(=O)[C@H](NC(=O)CCCC(C)C)C(C)C)[C@@H](C)O)C(C)C)C(C)C)[C@@H](C)CC)[C@@H](C)OC(=O)[C@H](C(C)C)NC1=O
growth at 80 µM (COLO 205): 33% | growth at 0.008 µM (PC-3 [1]): 109% | growth at 0.08 µM (HOP-62): 102% | growth at 0.8 µM (LOX IMVI [2]): 108% | growth at 8 µM (HCT-116 [3]): -100% | growth at 8 µM (UACC-257): -78% | growth at 80 µM (NCI/ADR-RES [4]): -60% | Activity (Pseudomonas aeruginosa): inactive | growth at 8 µM (SNB-75 [5]): -73% | growth at 0.08 µM (NCI-H226): 109% | growth at 0.8 µM (MDA-MB-231): 91% | growth at 0.08 µM (LOX IMVI [6]): 94% | growth at 0.08 µM (OVCAR-8): 103% | growth at 0.008 µM (ACHN [7]): 100% | GI50 (SF-295 [8]): 1260 nM | TGI (SF-295 [8]; read-out: pTGI (converted)): 2400 nM | growth at 8 µM (M14 [9]): -99% | growth at 0.8 µM (SF-295 [10]): 89% | growth at 80 µM (RPMI-8226): -21% | growth at 0.8 µM (MOLT-4 [11]): 96% | growth at 0.8 µM (NCI-H23): 98% | growth at 0.08 µM (MOLT-4 [12]): 97% | growth at 0.8 µM (M14 [13]): 101% | growth at 0.8 µM (PC-3 [14]): -54% | growth at 0.8 µM (NCI/ADR-RES [15]): 91% | growth at 0.8 µM (SW-620): 40% | IC50 (Cryptococcus neoformans): 950 nM | MFC (Cryptococcus neoformans): 10 µM (≈ 16 µg/mL) | MIC (Cryptococcus neoformans): 5 µM (≈ 8 µg/mL) | growth at 0.08 µM (SNB-75 [16]): 115% | growth at 80 µM (ACHN [17]): -100% | GI50 (HCT-116 [18]): 1380 nM | LC50 (HCT-116 [18]): 4270 nM | TGI (HCT-116 [18]; read-out: pTGI (converted)): 2450 nM | growth at 80 µM (LOX IMVI [19]): -92% | growth at 0.08 µM (SF-268): 99% | growth at 0.008 µM (A498): 102% | growth at 0.8 µM (A549 [20]): -40% | GI50 (SN12C): 1260 nM | LC50 (SN12C): 4900 nM | TGI (SN12C; read-out: pTGI (converted)): 2450 nM | GI50 (MOLT-4 [21]): 2140 nM | LC50 (MOLT-4 [21]): > 75900 nM | growth at 0.008 µM (SF-295 [22]): 99% | growth at 0.8 µM (SK-MEL-5 [23]): 83% | growth at 0.08 µM (SK-MEL-5 [24]): 99% | growth at 0.008 µM (A549 [25]): 100%
